Measurements: PubChem BioAssay
Activity calls are given as the source filed them.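 Rule for the calls, unless noted: active = NADPH fluorescence slope more negative than the mean of all samples by about 3 SD, 99.7% confidence; inactive = the rest.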

What was measured:
[1] = inhibitors of TNFa-induced NFkB p65 translocation, primary screen, imaging, HUVEC, MLSMR starter and 10KST1 sets (AID 438;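 active = inhibition above 20% together with a positive visual image hit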;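 note: compound added about 3h40 before a 20 min TNFalpha stimulation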;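 for inhibition: signal is the nuclear over cytoplasmic p65 intensity ratio per well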); conditions: HUVEC TNFa-induced p65 nuclear translocation; cell count: measured here: nuclei count (cytotoxicity indicator), at 2.08 µM; inhibition: at 2 µM, stronger effect = higher value, 0% TNFa-plus-vehicle, 100% no-TNFa wells
[2] = reduction of polyQ htt aggregates in cells – imaging, exon1htt(103Q)mCFP cells, high-content imaging, primary screen (AID 483;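 active = visual image review flags a hit and inhibition of aggregation exceeds 20%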;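 note: compound exposure lasted 3 days before fixation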;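 for nuclei count: percent of the per-plate median nuclei count of sample wells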); conditions: exon1htt(103Q)mCFP cell line, aggregate imaging, at 2 µM; inhibition of aggregation: stronger effect = higher value; nuclei count: measured here: cell count, toxicity
[3] = endothelial E-selectin expression blockers – imaging, HUVEC, immunofluorescence, MLSMR starter and 10KST1 sets, primary screen (AID 487;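 active = visually confirmed hit in the image check and inhibition above 20%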;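 for inhibition: signal is fraction of cell area covered by stained E-selectin grains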;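 for nuclei count: 100% = median nuclei count of all wells on the same plate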); conditions: HUVEC TNFalpha-induced E-selectin immunofluorescence imaging, at 2 µM; inhibition: stronger effect = higher value; nuclei count: measured here: cell number, toxicity
[4] = molecular target: Voltage-gated potassium channel subunit beta-2 (Rattus norvegicus) (UniProt P62483); assay: inhibitors of rat Kvbeta2 reductase activity – biochemical, NADPH fluorescence, primary screen (AID 622;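 active = fluorescence slope higher than the sample average by over 3 SD, cut at about -0.22 in these data, passing the limit was not always enough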;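 note: slope of raw intensity against log time taken from 70 to 1610 s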); conditions: recombinant KvBeta, 4-cyanobenzaldehyde reduction, at 10 µM, stronger effect = higher value
[5] = molecular target: Voltage-gated potassium channel subunit beta-2 (Rattus norvegicus) (UniProt P62483); assay: enhancers of rat Kvbeta2 NADPH turnover – biochemical, NADPH fluorescence, primary screen (AID 623); conditions: Recombinant KvBeta, NADPH fluorescence decrease slope, 10 min; at 10 µM; stronger effect = lower value;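 note: fluorescence intensity change per second fitted from 20 to 320 s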
[6] = molecular target: Alpha-2C adrenergic receptor (Homo sapiens) (UniProt P18825); assay: compounds altering alpha2C-coupled GIRK flux – cell-based, HEK293 alpha2C/GIRK1/2, thallium flux, primary screen (AID 624;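 active = fluorescence slope after compound addition differing from the mean of all screened samples at 99.7% confidence, in either direction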;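 note: slope of fluorescence ratio to pre-addition baseline per second over 15 to 24 s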); conditions: thallium flux BTC fluorescence, at 10 µM, actives lie on both sides
[7] = inhibitors of larval lipid processing in zebrafish, primary screen, whole organism, PED6 fluorescence, gall bladder and intestine (AID 686;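 active = a full or partial loss of lipid-probe fluorescence in the fish gall bladder, intestine or both, judged by eye; inactive = no fluorescence loss, or compound toxic to the fish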;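 note: larvae 5 to 7 days old with five fish per well; signal comes from phospholipase A2 cleavage of quenched PED6 carried via bile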); conditions: Zebrafish larvae PED6 lipid processing, fluorescence scoring; screened at 20 µM (by protocol)
Procedure, shortened: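 Incubation: overnight exposure of larvae to compound plus PED6 / Test system: live zebrafish larvae aged 5-7 days, whole organism / Amount: 5 larvae per well / Read-out basis: visual per-well fluorescence inhibition score / Signal: visual fluorescence microscopy scoring of gall bladder, gut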

[8] = blockers of RIG-like receptor reporter activation – cell-based, Sendai virus stimulus, luciferase, 10K MLSCN set, TLR/RLR signaling modifier project, primary screen (AID 602276;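 active = inhibition at or above 50% at 10 µM; inactive = inhibition below 50%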;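 note: firefly luciferase from ISG56 promoter only with Renilla not read in this screen; 0% = Sendai virus plus DMSO and 100% = medium plus DMSO without virus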); conditions: HEK293 RL24 IRF3 luciferase reporter, at 10 µM, stronger effect = higher value
[9] = TLR3 IRF3 reporter activation blockers – cell-based, poly I:C stimulus, luciferase, 10K MLSCN set, primary screen (AID 602277;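 active = inhibition of the reporter signal at or above 50%; inactive = inhibition below 50%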); conditions: HEK293-TLR3 RL24 IRF3 luciferase reporter, at 10 µM, stronger effect = higher value

Sequence of Alpha-2C adrenergic receptor (Homo sapiens) (P18825 whole entry, looked up): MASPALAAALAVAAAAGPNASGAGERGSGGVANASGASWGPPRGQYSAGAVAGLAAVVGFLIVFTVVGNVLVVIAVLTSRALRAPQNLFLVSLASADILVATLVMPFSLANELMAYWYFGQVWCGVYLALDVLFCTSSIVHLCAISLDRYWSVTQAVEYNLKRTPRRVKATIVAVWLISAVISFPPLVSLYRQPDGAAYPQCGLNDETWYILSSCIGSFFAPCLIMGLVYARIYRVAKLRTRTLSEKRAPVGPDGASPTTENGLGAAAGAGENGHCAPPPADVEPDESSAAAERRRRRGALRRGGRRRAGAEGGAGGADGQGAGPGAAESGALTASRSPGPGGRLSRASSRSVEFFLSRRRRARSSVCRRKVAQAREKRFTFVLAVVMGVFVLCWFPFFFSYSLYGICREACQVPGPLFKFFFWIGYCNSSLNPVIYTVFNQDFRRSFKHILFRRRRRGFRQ
Sequence of Voltage-gated potassium channel subunit beta-2 (Rattus norvegicus) (P62483 whole entry, looked up): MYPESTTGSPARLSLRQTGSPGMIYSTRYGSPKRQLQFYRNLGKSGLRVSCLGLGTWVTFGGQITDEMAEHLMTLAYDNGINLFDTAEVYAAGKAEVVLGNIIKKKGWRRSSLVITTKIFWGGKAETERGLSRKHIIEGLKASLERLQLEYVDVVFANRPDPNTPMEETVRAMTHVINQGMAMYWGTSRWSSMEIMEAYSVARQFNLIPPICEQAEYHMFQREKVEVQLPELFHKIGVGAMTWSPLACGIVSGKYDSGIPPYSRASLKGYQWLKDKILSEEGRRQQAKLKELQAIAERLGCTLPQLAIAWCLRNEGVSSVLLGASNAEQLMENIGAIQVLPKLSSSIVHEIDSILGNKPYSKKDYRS

Compound | cell count [1] | inhibition [1] | inhibition of aggregation [2] | nuclei count [2] [%] | inhibition [3] | nuclei count [3] [%] | fluorescence slope [4] | NADPH fluorescence slope [5] | slope [6] | outcome [7] | inhibition [8] | inhibition [9]
CC(C)(C)n1ncc2c(=O)n(CC(=O)NCc3ccccc3)cnc21 | 615 | 2.4% (inactive) | 0.5% (inactive) | 82.4 | -117% (inactive) | 104 | -0.296 (inactive) | -1.3e-05 (inactive) | 0.00536 (inactive) | inactive | -28.3% (inactive) | 69.7% (active)
CCOc1ccc(NC(=O)COC(=O)Cn2cnnn2)cc1OCC | 373 | -19.6% (inactive) | 11.4% (inactive) | 57.8 | 33.9% (inactive) | 72.6 | -0.468 (inactive) | -2.6e-05 (inactive) | 0.00481 (inactive) | inactive | 10.8% (inactive) | 9.82% (inactive)
O=C(CN1CCN(c2ccc(F)cc2)CC1)OCc1ccccc1 | 662 | 11.1% (inactive) | -6.3% (inactive) | 102 | 5.8% (inactive) | 118 | -0.356 (inactive) | -6.7e-05 (inactive) | 0.00472 (inactive) | inactive | 6.81% (inactive) | 6.58% (inactive)
c1ccc(OCCCn2nnc(-c3ccncc3)n2)cc1 | 604 | -9.9% (inactive) | 2.3% (inactive) | 91.9 | -57.3% (inactive) | 114 | -0.454 (inactive) | -2.7e-05 (inactive) | 0.00445 (inactive) | inactive | 13.2% (inactive) | -7.55% (inactive)
COc1ccccc1CNC(=O)C(C)NS(=O)(=O)c1ccccc1 (centres undefined) | 295 | -11.3% (inactive) | -13.2% (inactive) | 107 | -11.2% (inactive) | 78 | -0.406 (inactive) | 2.3e-06 (inactive) | 0.00647 (inactive) | inactive | -0.773% (inactive) | 1.85% (inactive)
O=C(Cn1c(=O)oc2ccccc21)N1CCN(c2ccccc2)CC1 | 421 | 2.6% (inactive) | 10% (inactive) | 99.1 | -10.5% (inactive) | 114 | -0.407 (inactive) | -4.3e-05 (inactive) | 0.00535 (inactive) | inactive | 8.94% (inactive) | 14.4% (inactive)
CCOC(=O)c1cc(CC)sc1NC(=O)COC | 324 | -6% (inactive) | -9.4% (inactive) | 86.3 | 34% (inactive) | 80 | -0.321 (inactive) | -7.5e-06 (inactive) | 0.00509 (inactive) | inactive | 2.16% (inactive) | 4.15% (inactive)
CN1CCN(c2ccc(Cl)cc2NC(=O)c2cccc(S(=O)(=O)N(C)C)c2)CC1 | 378 | 0.5% (inactive) | -6.9% (inactive) | 133 | 14.4% (inactive) | 88.8 | -0.373 (inactive) | -2e-05 (inactive) | 0.00491 (inactive) | inactive | 6.8% (inactive) | 12.4% (inactive)
CCN(CC)C(=O)C1CCN(CC2CC=CCC2)CC1 (centres undefined) | 377 | -8.2% (inactive) | 12.3% (inactive) | 110 | -22.3% (inactive) | 76.6 | -0.361 (inactive) | 2.7e-06 (inactive) | 0.00638 (inactive) | inactive | -1.94% (inactive) | 9.42% (inactive)
Cc1ccc(OCC2Cn3c(nc4c3c(=O)n(C)c(=O)n4C)O2)cc1 (centres undefined) | 423 | 1.8% (inactive) | 22.4% (inactive) | 104 | -13.1% (inactive) | 120 | -0.406 (inactive) | -2.7e-05 (inactive) | 0.00486 (inactive) | inactive | 17.1% (inactive) | 11.7% (inactive)
CS(=O)(=O)N(CC(=O)Nc1ccc2c(c1)OCO2)Cc1ccc(Cl)cc1 | 303 | 8.9% (inactive) | -3.1% (inactive) | 92 | -20.4% (inactive) | 88.8 | -0.428 (inactive) | -6.6e-05 (inactive) | 0.00445 (inactive) | inactive | 11.9% (inactive) | 17.7% (inactive)
CCOC(=O)/C=C1\SCC(=O)N1Cc1nnc(-c2ccccc2Br)o1 | 505 | 0.5% (inactive) | -7.7% (inactive) | 98.7 | -51.5% (inactive) | 123 | -0.452 (inactive) | -5.3e-05 (inactive) | 0.00466 (inactive) | inactive | 12.8% (inactive) | 10.1% (inactive)
CC(C)(C)NC(=O)CN(Cc1cccs1)C(=O)c1csnn1 | 570 | 12.9% (inactive) | 34.6% (active) | 85 | 20.6% (inactive) | 89.9 | -0.431 (inactive) | -4.2e-05 (inactive) | 0.00455 (inactive) | inactive | 11.9% (inactive) | 16.1% (inactive)
CCC(=O)N(Cc1ccco1)c1nc(-c2cc(OC)ccc2OC)cs1 | 643 | -8% (inactive) | 18.8% (inactive) | 100 | -11.7% (inactive) | 101 | -0.397 (inactive) | -4.8e-05 (inactive) | 0.00497 (inactive) | inactive | 8.75% (inactive) | 7.6% (inactive)
Cc1ccc2c(c1)CCCN2C(=O)c1ccc2c(c1)OCO2 | 328 | -0.6% (inactive) | -0.1% (inactive) | 99.3 | -117% (inactive) | 118 | -0.457 (inactive) | -5.1e-05 (inactive) | 0.00431 (inactive) | inactive | 4.95% (inactive) | 4.76% (inactive)
O=C(Nc1ccc(NC(=O)C2CC2)cn1)c1ccccc1Cl | 745 | 2.6% (inactive) | -13% (inactive) | 104 | -79% (inactive) | 113 | -0.316 (inactive) | -8e-07 (inactive) | 0.00552 (inactive) | inactive | -65.9% (inactive) | -212% (inactive)
Cc1cccc(-n2ncc3c(NCc4cccs4)ncnc32)c1 | 667 | 6.7% (inactive) | 0.1% (inactive) | 99.5 | -119% (inactive) | 108 | -0.458 (inactive) | -2.6e-05 (inactive) | 0.00473 (inactive) | inactive | -36.3% (inactive) | -95% (inactive)
CCOC(=O)N1CCN(C(=O)CN(Cc2ccccc2)S(=O)(=O)c2ccc(OC)c(C)c2)CC1 | 320 | -2.3% (inactive) | 1.8% (inactive) | 106 | -6.6% (inactive) | 70.5 | -0.38 (inactive) | 1e-05 (inactive) | 0.00442 (inactive) | inactive | -4.93% (inactive) | 1.48% (inactive)
CC1=Nn2c(nnc2-c2ccccc2)SC1 | 303 | -2.7% (inactive) | -6.5% (inactive) | 121 | -19.2% (inactive) | 108 | -0.374 (inactive) | -1.6e-05 (inactive) | 0.00576 (inactive) | inactive | 11.5% (inactive) | -4.42% (inactive)
COC(=O)C1C2C=CC3(CN(CC4CCCO4)C(=O)C13)O2 (centres undefined) | 504 | 4% (inactive) | -7.3% (inactive) | 111 | 9.9% (inactive) | 98.5 | -0.457 (inactive) | -1.5e-05 (inactive) | 0.00504 (inactive) | inactive | 5.61% (inactive) | 11.6% (inactive)
Cc1cc(NC(=O)Cc2c(F)cccc2Cl)no1 | 586 | -1.1% (inactive) | -15.9% (inactive) | 99.9 | 34.2% (inactive) | 94.3 | -0.44 (inactive) | -2.5e-05 (inactive) | 0.00621 (inactive) | inactive | 14.4% (inactive) | 19.6% (inactive)
COCCNC(=O)NC(=O)COC(=O)Cc1ccc2c(c1)OCCO2 | 376 | 5.1% (inactive) | -11.9% (inactive) | 109 | -127% (inactive) | 110 | -0.418 (inactive) | -6.4e-05 (inactive) | 0.00538 (inactive) | inactive | 17% (inactive) | 16.3% (inactive)
O=C(c1cc2nc(-c3ccco3)cc(C(F)(F)F)n2n1)N1CCN(c2ccccn2)CC1 | 746 | -10.5% (inactive) | 2.8% (inactive) | 101 | 32.7% (inactive) | 107 | -0.357 (inactive) | -6.7e-05 (inactive) | 0.00309 (inactive) | inactive | 10.1% (inactive) | -6.91% (inactive)
COc1ccc(N2CCN(C(=O)CSc3ccccc3)CC2)cc1 | 393 | -11.8% (inactive) | 1.5% (inactive) | 105 | -18.6% (inactive) | 108 | -0.401 (inactive) | -5.3e-05 (inactive) | 0.00515 (inactive) | inactive | -14.2% (inactive) | -34.1% (inactive)
COc1ccccc1CC(=O)NCC1CCCO1 (centres undefined) | 346 | -15.9% (inactive) | 8.9% (inactive) | 107 | -2.8% (inactive) | 130 | -0.329 (inactive) | -4.4e-05 (inactive) | 0.00554 (inactive) | inactive | 11.5% (inactive) | 17.7% (inactive)
CNC(=O)c1ccc2nc(NC(C)=O)sc2c1 | 382 | -10.3% (inactive) | 4.1% (inactive) | 74.6 | 13.2% (inactive) | 56.8 | -0.327 (inactive) | -6.5e-05 (inactive) | 0.00564 (inactive) | inactive | -11.9% (inactive) | -21.9% (inactive)
Cc1cccc(NC(=O)CCCCCN2C(=O)c3ccccc3C2=O)n1 | 495 | -4.8% (inactive) | -19.8% (inactive) | 103 | -68.6% (inactive) | 167 | -0.44 (inactive) | -6.5e-05 (inactive) | 0.00404 (inactive) | inactive | 15.6% (inactive) | 15.2% (inactive)
